Key:
[1] = Half-life in rat serum; type: ADME, organism-based
Summary of the method: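 Compounds incubated at 37°C in fresh rat serum; aliquots removed at several time points and analysed by HPLC to estimate half-life.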

Rattus norvegicus [2] = species on record: Rattus norvegicus; test: Inhibitory activity against GHRH-stimulated GH release from monolayer cultures of rat pituitary cells; type: functional, cell-based; conditions: Pituitary gland cell
Summary of the method: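 Monolayer cultures of rat pituitary cells stimulated with GHRH; agonist potency measured as inhibition of GH release, expressed as IC50.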

IMR-32 = test: Cytotoxic activity against human neuroblastoma IMR32 cells; type: functional, cell-based
Summary of the method: (§1)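 Human neuroblastoma IMR-32 cells (somatostatin receptor/SSTR2 over-expressing) exposed to a range of compound concentrations for 3 days, in quadruplicate; viability read by MTT assay; IC50 taken from dose-response curves.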

[3] = Half-life in phosphate buffer; type: ADME
Summary of the method: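 Incubated in 0.1 M phosphate buffer at 37°C; aliquots taken at various time points and analysed by HPLC to give half-life. The experiment ran for 50 h.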

Somatostatin receptor = test: Cytotoxic activity against human neuroblastoma IMR32 cells which over-express somatostatin receptors; type: functional, cell-based; conditions: imr-32; summary of the method: as §1
Rattus norvegicus [4] = species on record: Rattus norvegicus; test: Inhibitory activity against GHRH-stimulated GH release from monolayer cultures of rat pituitary cells; na is not active; type: functional, cell-based; conditions: pituitary gland cell

| Structure (SMILES) | half-life [1] [h] | IC50 (Rattus norvegicus [2]) [nM] | IC50 (IMR-32) [nM] | half-life [3] [h] | IC50 (Somatostatin receptor) [nM] | IC50 (Rattus norvegicus [4]) |
| --- | --- | --- | --- | --- | --- | --- |
| CCCC[C@H](NC(=O)[C@@H](CO)NC(=O)CN(CCN)C(=O)O[C@]1(CC)C(=O)OCc2c1cc1n(c2=O)Cc2cc3ccccc3nc2-1)C(=O)N[C@H](Cc1ccc(O)cc1)C(=O)N[C@H](CO)C(=O)N[C@@H]1CSSC[C@H](C(=O)N[C@H](C(N)=O)[C@@H](C)O)NC(=O)[C@H]([C@@H](C)O)NC(=O)[C@H](CCCN)NC(=O)[C@@H](Cc2c[nH]c3ccccc23)NC(=O)[C@H](Cc2ccccc2)NC1=O | 106 | 0.32 | 374 |  |  |  |
| CCCC[C@H](NC(=O)[C@@H](CO)NC(=O)CN(CCN)C(=O)Oc1cc(/C=C\c2cc(OC)c(OC)c(OC)c2)ccc1OC)C(=O)N[C@H](Cc1ccc(O)cc1)C(=O)N[C@H](CO)C(=O)N[C@@H]1CSSC[C@H](C(=O)N[C@H](C(N)=O)[C@@H](C)O)NC(=O)[C@H]([C@@H](C)O)NC(=O)[C@H](CCCN)NC(=O)[C@@H](Cc2c[nH]c3ccccc23)NC(=O)[C@H](Cc2ccccc2)NC1=O | 4 | 0.31 |  | 31 | 2.79 |  |
| CCCC[C@H](NC(=O)[C@@H](CO)NC(=O)CN(CCO)C(=O)O[C@]1(CC)C(=O)OCc2c1cc1n(c2=O)Cc2cc3ccccc3nc2-1)C(=O)N[C@H](Cc1ccc(O)cc1)C(=O)N[C@H](CO)C(=O)N[C@@H]1CSSC[C@H](C(=O)N[C@H](C(N)=O)[C@@H](C)O)NC(=O)[C@H]([C@@H](C)O)NC(=O)[C@H](CCCN)NC(=O)[C@@H](Cc2c[nH]c3ccccc23)NC(=O)[C@H](Cc2ccccc2)NC1=O |  | 0.49 |  |  | > 1000 |  |
| CC[C@@]1(O)C(=O)OCc2c1cc1n(c2=O)Cc2cc3ccccc3nc2-1 [CAMPTOTHECIN] |  |  |  |  | 2.21 | Not Active |

Further compounds by falling IC50 (Rattus norvegicus [2]), results first:

| half-life [1] [h] | IC50 (Rattus norvegicus [2]) [nM] | Structure (SMILES) | IC50 (IMR-32) [nM] | half-life [3] [h] | IC50 (Somatostatin receptor) [nM] | IC50 (Rattus norvegicus [4]) |
| --- | --- | --- | --- | --- | --- | --- |
| 59 | 0.3 | CCCC[C@H](NC(=O)[C@@H](CO)NC(=O)CN(CCN(C)C)C(=O)O[C@]1(CC)C(=O)OCc2c1cc1n(c2=O)Cc2cc3ccccc3nc2-1)C(=O)N[C@H](Cc1ccc(O)cc1)C(=O)N[C@H](CO)C(=O)N[C@@H]1CSSC[C@H](C(=O)N[C@H](C(N)=O)[C@@H](C)O)NC(=O)[C@H]([C@@H](C)O)NC(=O)[C@H](CCCN)NC(=O)[C@@H](Cc2c[nH]c3ccccc23)NC(=O)[C@H](Cc2ccccc2)NC1=O |  |  | 571 |  |
| 18 | 0.27 | CCCC[C@H](NC(=O)[C@@H](CO)NC(=O)CN(CCNC)C(=O)O[C@]1(CC)C(=O)OCc2c1cc1n(c2=O)Cc2cc3ccccc3nc2-1)C(=O)N[C@H](Cc1ccc(O)cc1)C(=O)N[C@H](CO)C(=O)N[C@@H]1CSSC[C@H](C(=O)N[C@H](C(N)=O)[C@@H](C)O)NC(=O)[C@H]([C@@H](C)O)NC(=O)[C@H](CCCN)NC(=O)[C@@H](Cc2c[nH]c3ccccc23)NC(=O)[C@H](Cc2ccccc2)NC1=O |  | 123 | 54.2 |  |
| 72 | 0.26 | CCCC[C@H](NC(=O)[C@@H](CO)NC(=O)CN(CCCN)C(=O)O[C@]1(CC)C(=O)OCc2c1cc1n(c2=O)Cc2cc3ccccc3nc2-1)C(=O)N[C@H](Cc1ccc(O)cc1)C(=O)N[C@H](CO)C(=O)N[C@@H]1CSSC[C@H](C(=O)N[C@H](C(N)=O)[C@@H](C)O)NC(=O)[C@H]([C@@H](C)O)NC(=O)[C@H](CCCN)NC(=O)[C@@H](Cc2c[nH]c3ccccc23)NC(=O)[C@H](Cc2ccccc2)NC1=O |  |  | > 1000 |  |

Reference: ChEMBL document CHEMBL1136609, “An adjustable release rate linking strategy for cytotoxin-peptide conjugates” (Bioorg Med Chem Lett, 2003)
